# Measurements published in ChEMBL document CHEMBL1131002, “2beta-Substituted analogues of 4'-iodococaine: synthesis and dopamine transporter binding potencies” (J Med Chem, 1998).
# Tests used:
# [1] = target: Sodium-dependent dopamine transporter (Rattus norvegicus, UniProt P23977); test: Inhibition of dopamine Transporter Affinity against rat whole brain using [3H]WIN-35428 as radioligand; format: tissue-based
# [2] = target: Norepinephrine transporter (Rattus norvegicus, UniProt Q9WTR4); test: Inhibition of norepinephrine Transporter Affinity against rat whole brain using [3H]nisoxetine radioligand
# Chain of Norepinephrine transporter (Q9WTR4 whole entry): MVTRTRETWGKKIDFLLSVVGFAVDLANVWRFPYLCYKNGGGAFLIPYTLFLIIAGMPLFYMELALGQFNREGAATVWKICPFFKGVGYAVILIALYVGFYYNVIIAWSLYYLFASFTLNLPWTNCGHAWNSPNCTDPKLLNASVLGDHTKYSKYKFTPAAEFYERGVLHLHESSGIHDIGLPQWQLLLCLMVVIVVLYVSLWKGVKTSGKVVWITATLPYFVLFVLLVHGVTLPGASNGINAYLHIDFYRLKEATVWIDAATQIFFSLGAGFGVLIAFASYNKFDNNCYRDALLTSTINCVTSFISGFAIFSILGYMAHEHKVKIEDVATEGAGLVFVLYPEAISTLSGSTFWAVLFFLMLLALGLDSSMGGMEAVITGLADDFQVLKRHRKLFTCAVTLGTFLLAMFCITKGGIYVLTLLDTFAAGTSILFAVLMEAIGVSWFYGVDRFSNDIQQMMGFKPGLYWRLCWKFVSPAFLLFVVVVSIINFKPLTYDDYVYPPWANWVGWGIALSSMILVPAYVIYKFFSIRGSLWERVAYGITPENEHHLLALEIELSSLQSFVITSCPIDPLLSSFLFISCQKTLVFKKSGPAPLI
# Summary of the method: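 Whole brain minus cerebellum membranes in 50 mM Tris-HCl pH 7.4 with 300 mM NaCl and 5 mM KCl. Displacement of 0.7 nM [3H]nisoxetine. Incubated 40 min at 25 °C, then filtered on BSA-soaked GF/B. 1 μM desipramine defined nonspecific binding.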
# [3] = target: Sodium-dependent serotonin transporter (Rattus norvegicus, UniProt P31652); test: Inhibition of serotonin Transporter Affinity against rat whole brain using [3H]paroxetine as radioligand
# Chain of Sodium-dependent serotonin transporter (P31652 whole entry): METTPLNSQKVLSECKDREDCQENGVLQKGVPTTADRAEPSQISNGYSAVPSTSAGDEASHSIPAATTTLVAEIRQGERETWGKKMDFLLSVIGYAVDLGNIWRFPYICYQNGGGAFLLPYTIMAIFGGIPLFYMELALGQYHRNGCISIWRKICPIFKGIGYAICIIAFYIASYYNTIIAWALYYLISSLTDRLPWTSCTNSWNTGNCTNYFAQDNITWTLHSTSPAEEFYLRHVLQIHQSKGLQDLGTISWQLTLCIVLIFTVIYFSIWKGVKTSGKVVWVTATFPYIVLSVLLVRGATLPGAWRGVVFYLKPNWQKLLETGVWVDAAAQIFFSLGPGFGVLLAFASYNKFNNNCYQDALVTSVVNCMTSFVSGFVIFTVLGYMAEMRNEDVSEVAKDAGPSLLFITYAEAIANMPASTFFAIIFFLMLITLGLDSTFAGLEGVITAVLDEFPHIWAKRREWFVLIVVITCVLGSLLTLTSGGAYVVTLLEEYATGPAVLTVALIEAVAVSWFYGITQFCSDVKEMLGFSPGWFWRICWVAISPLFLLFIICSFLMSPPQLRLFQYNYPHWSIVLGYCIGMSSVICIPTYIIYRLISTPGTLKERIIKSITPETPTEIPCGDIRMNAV
# [4] = target: T1, Monoamine transporters; Norepininephrine & dopamine (Rattus norvegicus) (UniProt P23977+Q9WTR4); test: (§1) Selectivity for Norepinephrine and Dopamine Transporters was evaluated; format: protein assay
# [5] = target: T1, Monoamine transporters; Norepininephrine & dopamine (Rattus norvegicus); test: as §1; format: protein assay; remark: listed apart in the source
# Target sequence in this assay (P23977 whole entry): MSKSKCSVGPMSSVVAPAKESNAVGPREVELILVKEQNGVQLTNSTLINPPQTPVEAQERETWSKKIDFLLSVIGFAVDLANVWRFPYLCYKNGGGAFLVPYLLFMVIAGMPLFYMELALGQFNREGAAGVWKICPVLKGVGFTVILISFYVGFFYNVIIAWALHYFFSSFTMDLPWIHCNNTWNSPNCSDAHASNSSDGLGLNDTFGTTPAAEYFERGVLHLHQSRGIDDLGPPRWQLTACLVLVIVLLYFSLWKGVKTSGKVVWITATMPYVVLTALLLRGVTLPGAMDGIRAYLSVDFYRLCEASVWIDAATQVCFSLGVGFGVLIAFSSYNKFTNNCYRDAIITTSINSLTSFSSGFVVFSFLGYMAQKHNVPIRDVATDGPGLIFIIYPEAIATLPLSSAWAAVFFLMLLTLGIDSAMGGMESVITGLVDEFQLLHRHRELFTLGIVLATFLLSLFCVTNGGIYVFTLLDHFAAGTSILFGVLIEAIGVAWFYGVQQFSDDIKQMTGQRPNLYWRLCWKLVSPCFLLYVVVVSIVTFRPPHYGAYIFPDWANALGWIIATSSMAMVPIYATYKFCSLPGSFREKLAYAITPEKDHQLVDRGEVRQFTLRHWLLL
# Target sequence in this assay (Q9WTR4 1-597): as the sequence (Q9WTR4 whole entry) above
# Chain of Sodium-dependent dopamine transporter (P23977 whole entry): as the sequence (P23977 whole entry) above
SMILES,IC50 [1],IC50 [2],IC50 [3],Selectivity [4],Selectivity [5]
CC(=O)OC[C@@H]1C2CCC(C[C@@H]1OC(=O)c1ccc(I)cc1)N2C (stereo not given in full),3000 nM,,,,
COC(=O)[C@@H]1C2CCC(C[C@@H]1OC(=O)c1ccc(I)cc1)N2C (stereo not given in full),,18500 nM,1050 nM,7.3,0.4
COC(=O)[C@H]1[C@@H](c2ccc(F)cc2)C[C@H]2CC[C@H]1N2C,,258 nM,,,
COC(=O)[C@@H]1C2CCC(C[C@@H]1OC(=O)c1ccccc1O)N2C (stereo not given in full),25 nM,48 nM,143 nM,1.9,5.7
CN1C2CCC1[C@@H](CO)[C@@H](OC(=O)c1ccc(I)cc1)C2 (stereo not given in full),6210 nM,,,,
C=C[C@@H]1C2CCC(C[C@@H]1OC(=O)c1ccc(I)cc1)N2C (stereo not given in full),2170 nM,,,,
CN1C2CCC1[C@@H](C(=O)OCc1ccccc1)[C@@H](OC(=O)c1ccc(I)cc1)C2 (stereo not given in full),4600 nM,,,,
CC[C@@H]1C2CCC(C[C@@H]1OC(=O)c1ccc(I)cc1)N2C (stereo not given in full),2690 nM,,,,
COC(=O)[C@@H]1C2CCC(C[C@@H]1OC(=O)c1ccc(I)cc1O)N2C (stereo not given in full),215 nM,1020 nM,195 nM,4.7,0.9
CN1C2CCC1[C@@H](C(=O)Oc1ccccc1)[C@@H](OC(=O)c1ccc(I)cc1)C2 (stereo not given in full),2020 nM,,,,
CC(C)OC(=O)[C@@H]1C2CCC(C[C@@H]1OC(=O)c1ccc(I)cc1)N2C (stereo not given in full),1380 nM,,,,
CC(C)OC(=O)[C@@H]1C2CCC(C[C@@H]1OC(=O)c1ccc(I)cc1O)N2C (stereo not given in full),663 nM,34800 nM,4510 nM,52.5,6.8
CCOC(=O)[C@@H]1C2CCC(C[C@@H]1OC(=O)c1ccc(I)cc1)N2C (stereo not given in full),2030 nM,,,,
CNC(=O)[C@@H]1C2CCC(C[C@@H]1OC(=O)c1ccc(I)cc1)N2C (stereo not given in full),> 100000 nM,,,,
CN1C2CCC1[C@@H](c1nc(-c3ccccc3)no1)[C@@H](OC(=O)c1ccc(I)cc1)C2 (stereo not given in full),3460 nM,,,,
